Measured values as given in ChEMBL document CHEMBL1154234, “Cytotoxic constituents of Soymida febrifuga from Myanmar” (J Nat Prod, 2009).

What was measured:
Format in all cases: functional, cell-based
[1] = Cytotoxicity against mouse Colon 26-L5 cells after 72 hrs by MTT assay
Summary of the method: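 Murine colon 26-L5 cells kept in RPMI 1640 with 10% FBS, 0.1% NaHCO3, 1% antibiotic antimycotic. Plated at 2 × 10^3/well, 24 h attachment at 37 °C, 5% CO2, then varying concentrations for 72 h. Read-out: MTT (0.5 mg/mL) 2 h, DMSO extraction, 550 nm; IC50 from means of three wells.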

[2] = tested on: HT-1080; experiment: Cytotoxicity against human HT1080 cells after 72 hrs by MTT assay; conditions: HT-1080, 72 h
Summary of the method: (§1)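 Cells grown in MEMR with 10% FBS, 0.1% NaHCO3 and 1% antibiotic antimycotic; seeded 2 × 10^3/well and left 24 h at 37 °C, 5% CO2 to attach. Graded concentrations then added in medium for 72 h; MTT (0.5 mg/mL) for 2 h, formazan taken up in DMSO, absorbance at 550 nm. IC50 from means of three wells.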

[3] = tested on: A549; experiment: Cytotoxicity against human A549 cells after 72 hrs by MTT assay; conditions: A549, 72 h; summary of the method: as §1
[4] = Cytotoxicity against mouse B16-BL6 cells after 72 hrs by MTT assay; conditions: B16-BL6, 72 h; summary of the method: as §1
[5] = tested on: HeLa; experiment: Cytotoxicity against human HeLa cells after 72 hrs by MTT assay; summary of the method: as §1
[6] = tested on: PANC-1; experiment: Cytotoxicity against human PANC1 cells in nutrient-deprived condition after 24 hrs by WST8 assay
Summary of the method: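 PANC-1 seeded 2 × 10^4/well in DMEM, 24 h at 37 °C, 5% CO2; washed with PBS and switched to nutrient-deprived medium (or DMEM) with serial dilutions for 24 h. After PBS wash, DMEM with 10% WST-8 added for 3 h, absorbance at 450 nm. Viability vs blank and untreated control from three wells; PC50 reported.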

SMILES | IC50 [1] | IC50 [2] | IC50 [3] | IC50 [4] | IC50 [5] | PC50 [6] | PC50 ([6]; Homo sapiens, PANC-1, 24 h)
COc1ccc(CCC(=O)c2ccc(O)cc2)c(OC)c1 | 32.2 µM | > 100 µM | 89.5 µM | 55.5 µM | > 100 µM | 83.2 µM | –
COc1cc(O)ccc1C(=O)/C=C/c1ccc(O)cc1 | 14.1 µM | 26.7 µM | 66.5 µM | 49.9 µM | 33.3 µM | >100 µM | –
COc1cc(C(O)C(O)CO)ccc1O (centres undefined) [GUAIACYL GLYCEROL] | 96.9 µM | > 100 µM | > 100 µM | > 100 µM | > 100 µM | >100 µM | –
O=C1c2c(O)cc(O)cc2OC[C@H]1Cc1ccc(O)cc1 | 57.8 µM | > 100 µM | > 100 µM | > 100 µM | > 100 µM | >100 µM | –
COc1ccc(CCC(=O)c2ccc(O)cc2)c(O)c1 | 81.4 µM | > 100 µM | 12 µM | 57.8 µM | 46.1 µM | >100 µM | –
COc1cc(O)cc2c1OC[C@H](Cc1ccc(O)cc1)C2 | 49.5 µM | 70.2 µM | > 100 µM | > 100 µM | 65.6 µM | >100 µM | –
COc1ccc(C[C@@H]2COc3cc(O)cc(O)c3C2=O)cc1 | 30.6 µM | > 100 µM | > 100 µM | 64.3 µM | > 100 µM | – | > 100 µM
Oc1ccc([C@H]2CCc3ccc(O)cc3O2)cc1 [TUPICHINOL C] | 43.9 µM | 50.1 µM | 94 µM | > 100 µM | 93.4 µM | >100 µM | –
COc1ccc(C(=O)CCc2c(OC)cc(O)cc2OC)cc1 | 68.1 µM | > 100 µM | > 100 µM | 70.1 µM | > 100 µM | 85.7 µM | –
COc1cc(O)cc(OC)c1CCC(=O)c1ccc(O)cc1 | 40.2 µM | 67.2 µM | 42.9 µM | 84.4 µM | 49 µM | 69.7 µM | –
COc1cc(O)cc(/C=C/c2ccc(O)cc2)c1 | 35.8 µM | 89.1 µM | 91.8 µM | > 100 µM | 48.4 µM | 71.4 µM | –
Oc1ccc(C[C@H]2COc3cc(O)ccc3C2)cc1 | 44.5 µM | 79.6 µM | > 100 µM | > 100 µM | > 100 µM | 79 µM | –
O=C(/C=C/c1ccccc1)c1ccc(O)cc1O [2',4'-DIHYDROXYCHALCONE] | 4.71 µM | 17 µM | 23.2 µM | > 100 µM | 24.4 µM | 19 µM | –
COc1cc2cc(Cc3ccc(O)cc3)c(=O)oc2cc1O | 61.8 µM | 40.3 µM | 88.1 µM | > 100 µM | 69.5 µM | 86.7 µM | –
O=C(CCc1ccc(O)cc1O)c1ccc(O)cc1 | > 100 µM | > 100 µM | > 100 µM | > 100 µM | > 100 µM | >100 µM | –
COc1cccc2c1C(=O)c1c(O)c3c(c(O)c1C2=O)C[C@@](O)(C(=O)CO)C[C@@H]3O[C@H]1C[C@H](N)[C@H](O)[C@H](C)O1 [DOXORUBICIN] | 3.12 µM | 0.41 µM | 0.84 µM | 3.07 µM | – | – | –
COc1c(O)cc2c(c1O)C(=O)[C@H](Cc1ccc(O)cc1)CO2 | 89.5 µM | 96.2 µM | > 100 µM | > 100 µM | > 100 µM | >100 µM | –
COc1ccc2c(c1)O[C@H](c1ccc(O)cc1)CC2 | 52.8 µM | > 100 µM | > 100 µM | 40.8 µM | > 100 µM | 74 µM | –
COc1cc(O)c(C)c2c1CC[C@H](c1ccc(O)cc1)O2 | 59.1 µM | 37 µM | 35.5 µM | 89.1 µM | 74 µM | 70.1 µM | –
O=C1c2ccc(O)cc2OC[C@H]1Cc1ccc(O)cc1 | 69.3 µM | > 100 µM | > 100 µM | 99.6 µM | > 100 µM | >100 µM | –
Cc1c(O)ccc2c1O[C@@H](c1ccc(O)cc1)CC2 | 40.2 µM | 24.1 µM | 39.7 µM | 98.9 µM | 89.2 µM | 85.8 µM | –
COc1cc(/C=C/c2ccc(O)cc2)cc(OC)c1 [PTEROSTILBENE] | 2.96 µM | 93.4 µM | 71.7 µM | 15.9 µM | 9.43 µM | 44.4 µM | –
O=C1C[C@@H](c2ccccc2)Oc2cc(O)cc(O)c21 [PINOCEMBRIN] | 71 µM | 72.8 µM | > 100 µM | > 100 µM | > 100 µM | 72.9 µM | –
O=c1[nH]cc(F)c(=O)[nH]1 [FLUOROURACIL] | 0.41 µM | 8.58 µM | 5.91 µM | 7.39 µM | 0.44 µM | – | –
COc1cc2c(cc1O)C[C@@H](Cc1ccc(O)cc1)CO2 | 22.2 µM | 17.5 µM | 19.1 µM | 75.4 µM | 37.8 µM | 63 µM | –
O=C(/C=C/c1ccccc1O)c1ccc(O)cc1O | 28.9 µM | 40.4 µM | 89.9 µM | > 100 µM | 89.1 µM | >100 µM | –
O=C(O)c1ccc(O)cc1 [PARABEN] | 33.3 µM | > 100 µM | > 100 µM | 63.3 µM | 36.2 µM | >100 µM | –
